Calls of active or inactive are those of the source. The rule behind the calls is not given here. Where only a bound is given, the exact number is not on record here.

One compound from ChEMBL document CHEMBL4196230, “Design, Synthesis, and Blood-Brain Barrier Transport Study of Pyrilamine Derivatives as Histone Deacetylase Inhibitors” (ACS Med Chem Lett, 2018) can be followed below.

The nature of series [1]: Substrate activity at PYSOCA in human CMEC/D3 cells assessed as transporter-mediated drug uptake clearance assessed per mg protein at 4degC measured up to 10 mins. Format: ADME, cell-based. Put shortly: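 Uptake by hCMEC/D3 cells followed over time at 37 °C or 4 °C. Clearance was calculated from the initial linear slope, expressed per mg protein. Mean ± S.E., n = 4.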

In series [2] the target is T1, Protein deacetylase HDAC6 (Mus musculus) (UniProt Q9Z2V5).
T1 sequence (whole entry): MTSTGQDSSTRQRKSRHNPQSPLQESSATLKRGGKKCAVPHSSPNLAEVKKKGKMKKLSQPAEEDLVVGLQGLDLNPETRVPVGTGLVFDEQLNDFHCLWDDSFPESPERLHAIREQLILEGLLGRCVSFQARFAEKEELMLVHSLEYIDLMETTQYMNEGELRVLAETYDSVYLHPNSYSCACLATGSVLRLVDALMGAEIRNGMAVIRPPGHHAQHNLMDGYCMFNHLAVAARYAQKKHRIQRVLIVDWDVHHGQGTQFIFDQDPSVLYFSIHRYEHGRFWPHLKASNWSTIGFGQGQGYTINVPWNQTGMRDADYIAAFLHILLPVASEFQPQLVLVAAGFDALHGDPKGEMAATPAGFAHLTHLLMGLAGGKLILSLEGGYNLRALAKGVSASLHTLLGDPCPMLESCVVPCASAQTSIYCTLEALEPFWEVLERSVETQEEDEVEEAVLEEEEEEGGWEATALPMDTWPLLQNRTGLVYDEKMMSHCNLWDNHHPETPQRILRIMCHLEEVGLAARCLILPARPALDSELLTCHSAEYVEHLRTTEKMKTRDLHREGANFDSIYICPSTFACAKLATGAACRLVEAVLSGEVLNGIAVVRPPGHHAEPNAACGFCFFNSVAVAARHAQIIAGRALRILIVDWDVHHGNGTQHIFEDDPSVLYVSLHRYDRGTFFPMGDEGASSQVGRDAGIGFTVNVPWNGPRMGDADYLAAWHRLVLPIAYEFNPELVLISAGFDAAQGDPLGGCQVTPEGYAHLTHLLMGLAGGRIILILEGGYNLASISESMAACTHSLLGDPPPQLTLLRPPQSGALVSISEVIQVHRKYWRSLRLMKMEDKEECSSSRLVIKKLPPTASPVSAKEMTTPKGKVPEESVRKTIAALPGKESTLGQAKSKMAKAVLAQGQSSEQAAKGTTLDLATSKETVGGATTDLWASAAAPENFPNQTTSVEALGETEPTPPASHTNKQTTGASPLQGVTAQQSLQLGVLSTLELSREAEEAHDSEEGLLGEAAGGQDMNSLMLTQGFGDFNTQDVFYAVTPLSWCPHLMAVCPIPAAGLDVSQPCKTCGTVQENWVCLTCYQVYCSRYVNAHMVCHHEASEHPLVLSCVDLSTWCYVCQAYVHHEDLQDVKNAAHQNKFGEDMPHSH
Nature of the series: Inhibition of mouse HDAC6 expressed in 293T cells at 100 uM using Ac-KGLGK(Ac)-MCA as substrate measured after 30 mins by fluorescence assay relative to control.

The target in series [3] is T2, Histone deacetylase 11 (Homo sapiens) (UniProt Q96DB2).
T2 sequence (whole entry): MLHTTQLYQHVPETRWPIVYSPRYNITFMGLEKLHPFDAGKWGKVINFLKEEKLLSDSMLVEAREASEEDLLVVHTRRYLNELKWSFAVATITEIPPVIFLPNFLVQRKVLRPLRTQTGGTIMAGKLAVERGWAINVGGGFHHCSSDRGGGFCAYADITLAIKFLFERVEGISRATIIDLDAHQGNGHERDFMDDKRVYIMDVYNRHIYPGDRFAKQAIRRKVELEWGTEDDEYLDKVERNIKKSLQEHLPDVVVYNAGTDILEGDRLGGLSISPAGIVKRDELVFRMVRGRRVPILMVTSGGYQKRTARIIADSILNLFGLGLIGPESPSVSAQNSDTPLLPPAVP
In words: Inhibition of recombinant human full length HDAC11 expressed in baculovirus infected insect cells at 30 uM using HDAC class 2a substrate measured after 30 mins by fluorescence assay relative to control.

In another series the test system is PYSOCA. In words: Substrate activity at PYSOCA in human CMEC/D3 cells assessed as Km for transporter-mediated drug uptake measured for 2 mins at 37degC. Type of series: ADME, cell-based. The conditions noted are these: hCMEC/D3 cells. The gist of the method:
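Uptake by hCMEC/D3 cells measured over a range of concentrations at 37 °C for 2 min. Km and Vmax were obtained by fitting to Eq. 1. Mean ± S.E., n = 4.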

Series [4] can be described thus: Substrate activity at PYSOCA in human CMEC/D3 cells assessed as transporter-mediated drug uptake measured for 2 mins at 37degC in presence of TEA. Format: ADME, cell-based.
Series [5] in a line: Substrate activity at PYSOCA in human CMEC/D3 cells assessed as transporter-mediated drug uptake measured for 1 min at 37degC in presence of NH4Cl under intracellular acidification condition. Type of series: ADME, cell-based. The gist of the method:
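hCMEC/D3 cells were pretreated in transport buffer with or without 30 mM NH4Cl. Uptake was then measured at 37 °C for 1 min with or without 30 mM NH4Cl (Control, Pre and Acute conditions). Mean ± S.E., n = 4.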

Series [6] addresses Histone deacetylase (Homo sapiens) (UniProt Q13547+O15379+Q9UBN7+Q92769+Q9UQL6+Q8WUI4+Q9BY41+Q96DB2+P56524+Q9UKV0+Q969S8). The conditions noted are these: at 10 µM.

Turning to `COc1ccc(CN(CCN(C)C)c2ccc(C(=O)Nc3ccccc3N)cn2)cc1`, the values for the Activity entry in series [1], in series [4] and in series [5] were “Not Active”, “Active” and “Active”, respectively. The inhibition in series [2] was 11%; in series [3], less than 10%. In the series with PYSOCA, the Km at 2 min came to 326 µM. Further, the inhibition result in series [6] is “Active”.

As a reminder, the inhibition is the drop in the measured response relative to a control, in per cent. What is called Km is the concentration of substrate that gives half-maximal velocity.
